In brackets after ≈: the same amount, converted by molar mass. Activity calls are given as the source filed them. No cut-off for these calls is given here.
Columns and labels:
[1] = Acute toxicity in bony fish assessed as mortality at 3 ug/mL after 96 hrs; conditions: actinopterygii; read-out: Activity
Summary of the method: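 Guppy (Poecilia reticulata) acute static exposure: 10 fish per concentration in 2 L wide-mouthed jars holding the test solution. Compounds were added from […] to give the final concentrations. Dead fish were counted and removed every 24 h, with general condition noted; percentage mortality was scored at 96 h. Two experiments, each in triplicate.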

[2] = test system: Candida tropicalis; test: Antifungal activity against Candida tropicalis by microplate reader analysis; format: functional
[3] = test system: Candida albicans; test: Antifungal activity against Candida albicans ATCC 10231 assessed as growth inhibition at 125 ug/mL after 24 hrs by microplate reader analysis; format: functional; conditions: ATCC 10231, 24 h, read-out: GI
Summary of the method: (§1)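 96-well RPMI-1640 wells with compound at final 250–0.98 µg/mL (DMSO ≤1%). Inoculum 100 µL, 1–5 × 10³ CFU/mL, 200 µL final. Each well includes growth (DMSO, no compound) and sterility controls. % inhibition = 100 − (CTW−SCW)/(GCW−SCW) × 100, run in duplicate.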

[4] = test system: Cryptococcus neoformans; test: Antifungal activity against Cryptococcus neoformans ATCC 32264 after 48 hrs by microplate reader analysis; format: functional; conditions: ATCC 32264, 48 h
Summary of the method: (§2)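 Microplate growth-inhibition assay in RPMI-1640, compound at final 250–0.98 µg/mL (DMSO ≤1%). Inoculum 1–5 × 10³ CFU/mL. Sterility and DMSO growth controls included. Percent inhibition is computed from blank-corrected OD relative to the growth control, tested in duplicate.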

[5] = test system: Trichophyton rubrum; test: Antifungal activity against Trichophyton rubrum CCC 110 at 0.98 to 250 ug/mL by NCCLS broth microdilution method; format: functional, organism-based
Summary of the method: (§3)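 MIC by broth microdilution per NCCLS M27-A3/M38-A2 in RPMI-1640 buffered to pH 7.0 with MOPS. Twofold dilutions from 250–0.98 µg/mL, final DMSO ≤1%. Inoculum 1–5 × 10³ CFU/mL. Incubated in a moist dark chamber, 30 °C for Aspergillus and 28–30 °C for dermatophytes. Read visually when control growth allowed. Endpoint is the lowest concentration giving total inhibition of visible growth (MIC100).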

[6] = test system: Cryptococcus neoformans; test: Fungicidal activity against Cryptococcus neoformans ATCC 32264 at 0.98 to 250 ug/mL after 48 hrs by agar plate dilution method; format: functional, organism-based
Summary of the method: (§4)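 MFC: after the microdilution MIC, material from each clear well was plated onto RPMI-1640 agar buffered with MOPS. Plates incubated at 30 °C and read after 48 h. MFC is the lowest concentration giving total inhibition of visible growth.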

[7] = test system: Candida tropicalis; test: Antifungal activity against Candida tropicalis after 48 hrs by NCCLS broth microdilution method; format: functional; conditions: read-out: MIC100
Summary of the method: (§5)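 Yeast MIC by NCCLS M27-A3 broth microdilution in RPMI-1640 buffered to pH 7.0 with MOPS. Twofold dilutions of 250–0.98 µg/mL, final DMSO ≤1%. Inoculum 1–5 × 10³ CFU/mL. Incubated at 30 °C in a moist dark chamber. Read visually at 48 h. MIC100 is the lowest concentration with no visible growth versus drug-free control.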

[8] = test system: Aspergillus flavus; test: Antifungal activity against Aspergillus flavus ATCC 9170 at 0.98 to 250 ug/mL by NCCLS broth microdilution method; format: functional, organism-based; summary of the method: as §3
[9] = test system: Cryptococcus neoformans; test: Antifungal activity against Cryptococcus neoformans ATCC 32264 assessed as growth inhibition at 31.25 ug/mL after 48 hrs by microplate reader analysis; format: functional; conditions: ATCC 32264, 48 h, read-out: GI; summary of the method: as §2
[10] = test system: Trichophyton mentagrophytes; test: Antifungal activity against Trichophyton mentagrophytes ATCC 9972 at 0.98 to 250 ug/mL by NCCLS broth microdilution method; format: functional, organism-based; summary of the method: as §3
[11] = test system: Candida tropicalis; test: Antifungal activity against Candida tropicalis assessed as growth inhibition at 62.5 ug/mL by microplate reader analysis; format: functional; conditions: read-out: GI
[12] = test system: Cryptococcus neoformans; test: Antifungal activity against Cryptococcus neoformans ATCC 32264 assessed as growth inhibition at 62.5 ug/mL after 48 hrs by microplate reader analysis; format: functional; conditions: ATCC 32264, 48 h, read-out: GI; summary of the method: as §2
[13] = test system: Candida tropicalis; test: Fungicidal activity against Candida tropicalis at 0.98 to 250 ug/mL after 48 hrs by agar plate dilution method; format: functional, organism-based; summary of the method: as §4
[14] = test system: Candida albicans; test: Antifungal activity against Candida albicans ATCC 10231 assessed as growth inhibition at 62.5 ug/mL after 24 hrs by microplate reader analysis; format: functional; conditions: ATCC 10231, 24 h, read-out: GI; summary of the method: as §1
[15] = test system: Candida albicans; test: Antifungal activity against Candida albicans ATCC 10231 assessed as growth inhibition at 7.8 ug/mL after 24 hrs by microplate reader analysis; format: functional; conditions: ATCC 10231, 24 h, read-out: GI; summary of the method: as §1
[16] = test system: Candida albicans; test: Antifungal activity against Candida albicans ATCC 10231 assessed as growth inhibition at 15.6 ug/mL after 24 hrs by microplate reader analysis; format: functional; conditions: ATCC 10231, 24 h, read-out: GI; summary of the method: as §1
[17] = test system: Candida tropicalis; test: Antifungal activity against Candida tropicalis assessed as growth inhibition at 15.6 ug/mL by microplate reader analysis; format: functional; conditions: read-out: GI
[18] = test system: Candida albicans; test: Antifungal activity against Candida albicans ATCC 10231 after 48 hrs by NCCLS broth microdilution method; format: functional; conditions: ATCC 10231, 48 h, read-out: MIC100; summary of the method: as §5
[19] = test system: Candida tropicalis; test: Antifungal activity against Candida tropicalis assessed as growth inhibition at 7.8 ug/mL by microplate reader analysis; format: functional; conditions: read-out: GI
[20] = test system: Cryptococcus neoformans; test: Antifungal activity against Cryptococcus neoformans ATCC 32264 assessed as growth inhibition at 15.6 ug/mL after 48 hrs by microplate reader analysis; format: functional; conditions: ATCC 32264, 48 h, read-out: GI; summary of the method: as §2
[21] = test system: Candida tropicalis; test: Antifungal activity against Candida tropicalis assessed as growth inhibition at 3.9 ug/mL by microplate reader analysis; format: functional; conditions: read-out: GI
[22] = test system: Candida tropicalis; test: Antifungal activity against Candida tropicalis assessed as growth inhibition at 125 ug/mL by microplate reader analysis; format: functional; conditions: read-out: GI
[23] = test system: Candida albicans; test: Antifungal activity against Candida albicans ATCC 10231 assessed as growth inhibition at 31.25 ug/mL after 24 hrs by microplate reader analysis; format: functional; conditions: ATCC 10231, 24 h, read-out: GI; summary of the method: as §1
[24] = test system: Aspergillus niger; test: Antifungal activity against Aspergillus niger ATCC 9029 at 0.98 to 250 ug/mL by NCCLS broth microdilution method; format: functional, organism-based; summary of the method: as §3
[25] = test system: Cryptococcus neoformans; test: Antifungal activity against Cryptococcus neoformans ATCC 32264 assessed as growth inhibition at 7.8 ug/mL after 48 hrs by microplate reader analysis; format: functional; conditions: ATCC 32264, 48 h, read-out: GI; summary of the method: as §2
[26] = test system: Candida albicans; test: Antifungal activity against Candida albicans ATCC 10231 assessed as growth inhibition at 3.9 ug/mL after 24 hrs by microplate reader analysis; format: functional; conditions: ATCC 10231, 24 h, read-out: GI; summary of the method: as §1
[27] = test system: Cryptococcus neoformans; test: Antifungal activity against Cryptococcus neoformans ATCC 32264 assessed as growth inhibition at 250 ug/mL after 48 hrs by microplate reader analysis; format: functional; conditions: ATCC 32264, 48 h, read-out: GI; summary of the method: as §2
[28] = test system: Nannizzia gypsea; test: Antifungal activity against Microsporum gypseum CCC 115 at 0.98 to 250 ug/mL by NCCLS broth microdilution method; format: functional, organism-based; summary of the method: as §3
[29] = test system: Candida albicans; test: Antifungal activity against Candida albicans ATCC 10231 assessed as growth inhibition at 250 ug/mL after 24 hrs by microplate reader analysis; format: functional; conditions: ATCC 10231, 24 h, read-out: GI; summary of the method: as §1
[30] = test system: Candida tropicalis; test: Antifungal activity against Candida tropicalis assessed as growth inhibition at 250 ug/mL by microplate reader analysis; format: functional; conditions: read-out: GI
[31] = test system: Candida albicans; test: Antifungal activity against Candida albicans ATCC 10231 after 24 hrs by microplate reader analysis; format: functional; conditions: ATCC 10231, 24 h; summary of the method: as §1
[32] = test system: Cryptococcus neoformans; test: Antifungal activity against Cryptococcus neoformans ATCC 32264 assessed as growth inhibition at 3.9 ug/mL after 48 hrs by microplate reader analysis; format: functional; conditions: ATCC 32264, 48 h, read-out: GI; summary of the method: as §2
[33] = test system: Candida albicans; test: Fungicidal activity against Candida albicans ATCC 10231 at 0.98 to 250 ug/mL after 48 hrs by agar plate dilution method; format: functional, organism-based; summary of the method: as §4
[34] = test system: Cryptococcus neoformans; test: Antifungal activity against Cryptococcus neoformans ATCC 32264 after 48 hrs by NCCLS broth microdilution method; format: functional; conditions: ATCC 32264, 48 h, read-out: MIC100; summary of the method: as §5
[35] = test system: Cryptococcus neoformans; test: Antifungal activity against Cryptococcus neoformans ATCC 32264 assessed as growth inhibition at 125 ug/mL after 48 hrs by microplate reader analysis; format: functional; conditions: ATCC 32264, 48 h, read-out: GI; summary of the method: as §2
[36] = test system: Candida tropicalis; test: Antifungal activity against Candida tropicalis assessed as growth inhibition at 31.25 ug/mL by microplate reader analysis; format: functional; conditions: read-out: GI
[37] = test system: Aspergillus fumigatus; test: Antifungal activity against Aspergillus fumigatus ATCC 26934 at 0.98 to 250 ug/mL by NCCLS broth microdilution method; format: functional, organism-based; summary of the method: as §3

COc1nc(N)nc2c1ncn2C12CC3CC(CC(C3)C1)C2
mortality at 96 h, 3 ug/mL [1]: 0%
MIC50 [2]: 62.5 µg/mL (≈ 209 µM)
inhibition of growth at 125 µg/mL [3]: 86.8%
MIC50 [4]: 31.2 µg/mL (≈ 104 µM)
Activity [5]: inactive
Activity [6]: inactive
MIC [7]: 250 µg/mL (≈ 835 µM)
Activity [8]: inactive
inhibition of growth at 31.25 µg/mL [9]: 56.9%
Activity [10]: inactive
inhibition of growth at 62.5 µg/mL [11]: 53.3%
inhibition of growth at 62.5 µg/mL [12]: 51.1%
Activity [13]: inactive
inhibition of growth at 62.5 µg/mL [14]: 43.4%
inhibition of growth at 7.8 µg/mL [15]: 23.2%
inhibition of growth at 15.6 µg/mL [16]: 34.3%
inhibition of growth at 15.6 µg/mL [17]: 41.5%
MIC [18]: 250 µg/mL (≈ 835 µM)
inhibition of growth at 7.8 µg/mL [19]: 34.5%
inhibition of growth at 15.6 µg/mL [20]: 39.2%
inhibition of growth at 3.9 µg/mL [21]: 36.4%
inhibition of growth at 125 µg/mL [22]: 81.2%
inhibition of growth at 31.25 µg/mL [23]: 38.9%
Activity [24]: inactive
inhibition of growth at 7.8 µg/mL [25]: 9.5%
inhibition of growth at 3.9 µg/mL [26]: 29.3%
inhibition of growth at 250 µg/mL [27]: 100%
Activity [28]: inactive
inhibition of growth at 250 µg/mL [29]: 100%
inhibition of growth at 250 µg/mL [30]: 100%
MIC50 [31]: 62.5 µg/mL (≈ 209 µM)
inhibition of growth at 3.9 µg/mL [32]: 0%
Activity [33]: inactive
MIC [34]: 250 µg/mL (≈ 835 µM)
inhibition of growth at 125 µg/mL [35]: 88%
inhibition of growth at 31.25 µg/mL [36]: 47.3%
Activity [37]: inactive

Source: ChEMBL document CHEMBL2146464, “Structure-activity relationship study of nitrosopyrimidines acting as antifungal agents” (Bioorg Med Chem, 2012)
